Measured values as given in ChEMBL document CHEMBL1144850, “Combretastatin dinitrogen-substituted stilbene analogues as tubulin-binding and vascular-disrupting agents” (J Nat Prod, 2008).

Key:
[1] = tested on: BXPC-3; experiment: Cytotoxicity against human BXPC3 cells after 48 hrs by SRB assay; type: functional
Method in brief: (§1)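 Cells grown in RPMI1640 with 5% fetal bovine serum were seeded and incubated 24 h, then exposed to serial dilutions for 48 h. Plates were fixed with trichloroacetic acid, stained with sulforhodamine B and read by plate reader. GI50 is the concentration giving a 50% reduction in net protein increase, calculated from optical density data.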

[2] = tested on: NCI-H460; experiment: Cytotoxicity against human NCIH460 cells after 48 hrs by SRB assay; type: functional; method in brief: as §1
[3] = tested on: KM-20L2; experiment: Cytotoxicity against human KM20L2 cells after 48 hrs by SRB assay; type: functional; method in brief: as §1
[4] = tested on: DU-145; experiment: Cytotoxicity against human DU145 cells after 48 hrs by SRB assay; type: functional; method in brief: as §1
[5] = Inhibition of calf tubulin polymerization; set-up: species or system Bos taurus
Method in brief: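 Tubulin purified from calf brain; polymerization followed turbidimetrically at 350 nm. IC50 obtained from the data by nonlinear regression.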

[6] = tested on: MCF7; experiment: Cytotoxicity against human MCF7 cells after 48 hrs by SRB assay; type: functional; method in brief: as §1
[7] = tested on: SF-268; experiment: Cytotoxicity against human SF268 cells after 48 hrs by SRB assay; type: functional; method in brief: as §1
[8] = tested on: Mus musculus; experiment: Reduction of blood flow to tumor in MHEC5-T xenografted SCID mouse at 100 mg/kg, ip after 24 hrs; type: functional; set-up: scale not given: the % may be the effect or the level left; details: route intraperitoneal
Method in brief: (§2)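 SCID mice bearing flank MHEC5-T tumours (cultured cells injected into right flank), dosed ip at 10 or 100 mg/kg once tumours reached 300 mm3 without necrosis. At 24 h, diluted fluorescent microbeads (1:6 in saline) injected iv via tail vein; mice killed 3 min later. 8 µm cryosections of tumour and normal organs imaged by fluorescence microscopy; three sections from three tumours per group; vehicle controls.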

[9] = Cytotoxicity against mouse MHEC5-T cells after 1 hr by MTT assay; type: functional, cell-based
Method in brief: (§3)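 Mouse heart endothelioma MHEC5-T cells exposed to serial dilutions of compound; viability read by MTT reduction after incubation at 37 °C for 1 h or 5 days exposure. IC50 = concentration reducing viability by 50% versus untreated control.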

[10] = Cytotoxicity against mouse MHEC5-T cells after 5 days by MTT assay; type: functional, cell-based; details: 120 h; method in brief: as §3
[11] = tested on: Mus musculus; experiment: Reduction of blood flow to tumor in MHEC5-T xenografted SCID mouse at 10 mg/kg, ip after 24 hrs; type: functional; set-up: scale not given: the % may be the effect or the level left; details: route intraperitoneal; method in brief: as §2
[12] = tested on: P388; experiment: Growth inhibition of mouse P388 cells; type: functional; details: read-out: ED50 (the source's name)

| IC50 [5] | SMILES | GI50 ([1]; Homo sapiens, BXPC-3, 48 h) | GI50 ([2]; Homo sapiens, NCI-H460, 48 h) | GI50 ([3]; Homo sapiens, KM-20L2, 48 h) | GI50 ([4]; Homo sapiens, DU-145, 48 h) | GI50 ([6]; Homo sapiens, MCF7, 48 h) | GI50 ([7]; Homo sapiens, SF-268, 48 h) | Activity [8] | IC50 [9] | IC50 [10] | GI50 [1] | GI50 [6] | GI50 [7] | GI50 [2] | GI50 [3] | GI50 [4] | Activity [11] | EC50 [12] |
| --- | --- | --- | --- | --- | --- | --- | --- | --- | --- | --- | --- | --- | --- | --- | --- | --- | --- | --- |
|  | COc1ccc(/C=C\c2cc(OC)c(OC)c(OC)c2)cc1O [COMBRETASTATIN A4] | 390 nM | 0.6 nM | 340 nM | 0.8 nM |  |  |  |  |  |  |  |  |  |  |  |  |  |
| > 40000 nM | COc1cc([N+](=O)[O-])c(/C=C\c2cc(OC)c(OC)c(OC)c2)cc1N | 2700 nM | 2500 nM | 3500 nM | 3300 nM | 2600 nM | 2800 nM |  |  |  |  |  |  |  |  |  |  |  |
| 31000 nM | COc1cc(N)c(/C=C\c2cc(OC)c(OC)c(OC)c2)cc1[N+](=O)[O-] |  |  |  |  |  |  | 0% | 37700 nM | > 1400 nM | 3200 nM | 2600 nM | 2600 nM | 3600 nM | 3500 nM | 3600 nM | 0% |  |
| > 40000 nM | COc1cc([N+](=O)[O-])c(/C=C/c2cc(OC)c(OC)c(OC)c2)cc1[N+](=O)[O-] | > 10000 nM | > 10000 nM | > 10000 nM | > 10000 nM | 2500 nM | 1700 nM |  |  |  |  |  |  |  |  |  |  |  |
| > 40000 nM | COc1cc([N+](=O)[O-])c(/C=C\c2cc(OC)c(OC)c(OC)c2)cc1[N+](=O)[O-] | 3600 nM | 3500 nM | 4600 nM | 5500 nM | 2300 nM | 2800 nM |  |  |  |  |  |  |  |  |  |  |  |
| > 40000 nM | COc1cc(/C=C/c2cc([N+](=O)[O-])c(OC)c([N+](=O)[O-])c2)cc(OC)c1OC | > 10000 nM | > 10000 nM | > 10000 nM | > 10000 nM | > 10000 nM | > 10000 nM |  |  |  |  |  |  |  |  |  |  |  |
| 14100 nM | COc1cc(N)c(/C=C\c2cc(OC)c(OC)c(OC)c2)cc1N | 1000 nM | 380 nM | 440 nM | 330 nM | 610 nM | 550 nM |  |  |  |  |  |  |  |  |  |  |  |
|  | COc1ccc(/C=C\c2cc(OC)c(OC)c(OC)c2)cc1OP(=O)([O-])[O-].[Na+].[Na+] [FOSBRETABULIN DISODIUM] |  |  |  |  |  |  | 88% | 800 nM | 2 nM |  |  |  |  |  |  | 10% | 0.4 nM |
|  | COc1cc(N)c(/C=C\c2cc(OC)c(OC)c(OC)c2)cc1[N+](=O)[O-].Cl |  | 4300 nM |  | 3500 nM | 1500 nM |  | 13.7% |  |  | 1200 nM |  | 1200 nM |  | 980 nM |  | 0% | 6600 nM |
|  | COc1cc(/C=C\c2ccc(OC)c(OP(=O)([O-])[O-])c2OP(=O)([O-])[O-])cc(OC)c1OC.[Na+].[Na+].[Na+].[Na+] |  |  |  |  |  |  | 99% | 3200 nM | 4.6 nM |  |  |  |  |  |  | 70% | < 10 nM |
| 7400 nM | COc1cc(/C=C\c2cc([N+](=O)[O-])c(OC)c([N+](=O)[O-])c2)cc(OC)c1OC | 790 nM | 370 nM | 520 nM | 260 nM | 410 nM | 680 nM |  |  |  |  |  |  |  |  |  |  |  |
|  | COc1cc(/C=C\c2cc(N)c(OC)c(N)c2)cc(OC)c1OC | 1500 nM | 2400 nM | 1100 nM | 2100 nM | 1500 nM | 1500 nM | 4.6% |  |  |  |  |  |  |  |  | 3.1% | 5200 nM |
| 1900 nM | COc1ccc(/C=C\c2cc(OC)c(OC)c(OC)c2)c(O)c1O [COMBRETASTATIN A-1] | 4400 nM | 740 nM | 61 nM | 170 nM |  |  |  |  |  |  |  |  |  |  |  |  |  |

| SMILES | IC50 [5] | GI50 ([1]; Homo sapiens, BXPC-3, 48 h) | GI50 ([2]; Homo sapiens, NCI-H460, 48 h) | GI50 ([3]; Homo sapiens, KM-20L2, 48 h) | GI50 ([4]; Homo sapiens, DU-145, 48 h) | GI50 ([6]; Homo sapiens, MCF7, 48 h) | GI50 ([7]; Homo sapiens, SF-268, 48 h) | Activity [8] | IC50 [9] | IC50 [10] | GI50 [1] | GI50 [6] | GI50 [7] | GI50 [2] | GI50 [3] | GI50 [4] | Activity [11] | EC50 [12] |
| --- | --- | --- | --- | --- | --- | --- | --- | --- | --- | --- | --- | --- | --- | --- | --- | --- | --- | --- |
| COc1cc(/C=C/c2ccc(OC)c([N+](=O)[O-])c2[N+](=O)[O-])cc(OC)c1OC | > 40000 nM | > 10000 nM | > 10000 nM | > 10000 nM | > 10000 nM | > 10000 nM | > 10000 nM |  |  |  |  |  |  |  |  |  |  |  |
| COc1ccc(/C=C\c2cc(OC)c(OC)c(OC)c2)c(N)c1N [listing 1 of 2 here] | 1800 nM | 14 nM | 9 nM | 19 nM | 12 nM | 11 nM | 11 nM |  |  |  |  |  |  |  |  |  |  |  |
| COc1cc(/C=C\c2cc(NC(=O)[C@@H](N)CO)c(OC)c(NC(=O)[C@@H](N)CO)c2)cc(OC)c1OC | > 40000 nM |  |  |  |  |  |  |  |  |  |  |  |  |  |  |  |  |  |
| COc1cc(/C=C\c2cc(N)c(OC)c(N)c2)cc(OC)c1OC.Cl.Cl | > 40000 nM |  |  |  |  |  |  | 6% | > 44800 nM | > 1400 nM |  |  |  |  |  |  | 0% |  |
| COc1cc(/C=C\c2ccc(OC)c([N+](=O)[O-])c2[N+](=O)[O-])cc(OC)c1OC | > 40000 nM | 2100 nM | 370 nM | 330 nM | 200 nM | 2300 nM | 2500 nM |  |  |  |  |  |  |  |  |  |  |  |
| COc1ccc(/C=C\c2cc(OC)c(OC)c(OC)c2)c(N)c1N [listing 2 of 2 here] | 2800 nM |  |  |  |  |  |  |  | 2400 nM | 4.3 nM | 7.9 nM | 6.2 nM | 8.3 nM | 18 nM | 25 nM | 18 nM | 40% |  |
